pIC50: −log10 of the molar value.
Assays:
RAW264.7 [1] = assay: Antiinflammatory activity in LPS-stimulated mouse RAW264.7 cells assessed as inhibition of nitric oxide production after 24 hrs by Griess reagent; format: functional, cell-based; settings: RAW264.7, 24 h
RAW264.7 [2] = assay: Cytotoxicity against LPS-stimulated mouse RAW264.7 cells after 24 hrs by MTT assay; format: cell-based; settings: RAW264.7, 24 h
Summary of the method: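 RAW264.7 in 96-well plates left untreated or exposed to compounds at various concentrations for 24 h. MTT (5 mg/mL) added 4 h before end. Lysis buffer (10% SDS, 50% DMF, pH 7.2) applied 6 h, absorbance read at 570 nm.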

| SMILES | pIC50 (RAW264.7 [1]) | pIC50 (RAW264.7 [2]) |
| --- | --- | --- |
| O=c1cc(-c2ccc(O)cc2)oc2cc(O)cc(O)c12 [APIGENIN] | 5.11 |  |
| CC(=O)Oc1coc2cc(O)cc(O)c2c1=O | 4.22 | < 4.00 |
| O=c1c(CO)coc2cc(O)cc(O)c12 | < 4.00 | < 4.00 |
| O=c1cc(-c2ccc(O)c(O)c2)oc2cc(O)cc(O)c12 [LUTEOLIN] | 4.98 |  |
| CCCCC(=O)Oc1coc2cc(O)cc(O)c2c1=O | 4.22 | < 4.00 |
| O=c1c(O)coc2cc(O)cc(O)c12 | < 4.00 | < 4.00 |
| O=C(Oc1coc2cc(O)cc(O)c2c1=O)c1ccccc1 | 4.06 | < 4.00 |

Further lines, with some results ahead:

| pIC50 (RAW264.7 [1]) | SMILES | pIC50 (RAW264.7 [2]) |
| --- | --- | --- |
| 4.77 | Cc1ccccc1C(=O)Oc1coc2cc(O)cc(O)c2c1=O | < 4.00 |
| 4.21 | CCCCCCCCC(=O)Oc1coc2cc(O)cc(O)c2c1=O | < 4.00 |
| 5.11 | CCn1cc(-c2ccc(O)cc2)c(=O)c2c(O)cc(O)cc21 [AZAISOFLAVONE] |  |
| 4.59 | O=c1c(-c2ccc(O)cc2)coc2cc(O)cc(O)c12 [GENISTEIN] |  |
| 4.72 | Cc1ccc(S(=O)(=O)Oc2coc3cc(O)cc(O)c3c2=O)cc1 | < 4.00 |
| 4.27 | CS(=O)(=O)Oc1coc2cc(O)cc(O)c2c1=O | < 4.00 |
| 4.33 | COc1ccc(C(=O)Oc2coc3cc(O)cc(O)c3c2=O)cc1 | < 4.00 |

Reference: ChEMBL document CHEMBL1156242, “Synthesis of a novel series of diphenolic chromone derivatives as inhibitors of NO production in LPS-activated RAW264.7 macrophages” (Bioorg Med Chem, 2010)
